Published values collected from several papers.
Protocols differ between the studies behind these lines.
Oprm1: Mu-type opioid receptor (Oprm1, Rattus norvegicus, UniProt P33535)

With `CCN(CC)CCCC[C@H](NC(=O)[C@H](CC(C)C)NC(=O)[C@H](C)NC(=O)[C@H](Cc1ccccc1)NC(=O)c1ccc(C(C)(C)C)cc1)C(=O)N[C@@H](CO)C(=O)OC` the remaining binding was 93.1% (5-hydroxytryptamine receptor 5A (HTR5A, Homo sapiens, UniProt P47898); ligand displacement, radioligand; 10 µM).
With `C[C@@H](O)[C@@H]1CN([C@H](Cc2ccc3ccccc3c2)CN2CCC[C@H]2CN2CCNC[C@@H]2Cc2ccc3ccccc3c2)CCN1CCC12CC3CC(CC(C3)C1)C2` the remaining binding was 107% (Oprm1; ligand displacement, radioligand; 0.5 µM, 1 h, pH 7.5, cell membranes).
With `C#Cc1n[nH]c2c(-c3cn(C(C)c4ccccn4)c(=O)[nH]c3=O)cc(F)cc12` (centres unmarked) the inhibition was 4% (Myosin light chain kinase, smooth muscle (MYLK, Homo sapiens, UniProt Q15746); enzyme activity, inhibitor; 1 µM).
`CC[C@@H](C)[C@@H]1CN([C@@H](CC2CCCCC2)CN2CCC[C@H]2CN2CCNC[C@@H]2CO)CCN1CCc1ccc(Cl)c(Cl)c1` gave a remaining binding of 97.8% (Oprm1; ligand displacement, radioligand; 0.5 µM, 1 h, pH 7.5, cell membranes).
With `Cn1cc(-c2cccc(N3CCc4c(sc5c4CC(C)(C)C5)C3=O)c2CO)cc(Nc2ccncn2)c1=O` the inhibition was 0% (Mast/stem cell growth factor receptor Kit (KIT, Homo sapiens, UniProt P10721, T670I); enzyme activity, inhibitor; 1 µM).
`Cc1nn(C)cc1-c1nc2c(N3CCN(Cc4ccc(Cl)cc4)CC3)c(Cl)cnc2[nH]1` gave a remaining binding of 71% (Mast/stem cell growth factor receptor Kit (KIT, Homo sapiens, UniProt P10721, D816H); binding, competition with immobilised ligand; 1 µM).
`Nc1ncc(-c2nc(N3CCOCC3)nc(N3CCOCC3)n2)c(C(F)F)n1` gave a remaining binding of 80% (Mast/stem cell growth factor receptor Kit (KIT, Homo sapiens, UniProt P10721, A829P); binding, competition with immobilised ligand; 10 µM).
The inhibition of `Cn1cc(-c2cc(F)cc(N3CCn4c(cc5c4CCCC5)C3=O)c2CO)cc(Nc2ccc(N3CCN(C4COC4)CC3)cn2)c1=O` is reported as -1% (Phosphatidylinositol 4,5-bisphosphate 3-kinase catalytic subunit delta isoform (PIK3CD, Homo sapiens, UniProt O00329); enzyme activity, inhibitor; 0.1 µM).
`OC[C@H]1CNCCN1C[C@@H]1CCCN1C[C@H](CC1CCCCC1)N1CCN(CCc2ccc(Cl)c(Cl)c2)[C@H](Cc2ccc(O)cc2)C1` gave a remaining binding of 105% (Oprm1; ligand displacement, radioligand; 0.5 µM, 1 h, pH 7.5, cell membranes).
The koff of `O=C(c1cc(O)c(O)c([N+](=O)[O-])c1)c1ccccc1F` is reported as 0.132 s⁻¹ (Transthyretin (TTR, Homo sapiens, UniProt P02766); binding, SPR).
`COc1cc(Cl)c(C(=O)N[C@@H](CN[C@H]2CC[C@@H](N)CC2)Cc2ccc(C#N)cc2)cc1-c1ccc(CN[C@H](C)c2ccc(C)cc2)o1` has a remaining activity of 107% (Serine/threonine-protein kinase Nek11 (NEK11, Homo sapiens, UniProt Q8NG66); enzyme activity, inhibitor; 1 µM).
`COc1ncccc1-c1cnn2ccc(N3CCN(C(=O)OC(C)C)CC3)nc12` gave a remaining binding of 79% (Casein kinase II subunit alpha (CSNK2A1, Homo sapiens, UniProt P68400); binding, competition with immobilised ligand; 1 µM).
With `CC(C)(C)c1nc2c(s1)c1nc(N)ncc1c1ccc(NS(=O)(=O)c3c(F)cccc3F)c(F)c12` the remaining activity was 79% (Tau-tubulin kinase 1 (TTBK1, Homo sapiens, UniProt Q5TCY1); enzyme activity, inhibitor, radiometric; 1 µM).
`CC[C@@H](C)[C@@H]1CN([C@@H](CC2CCCCC2)CN2CCC[C@H]2CN2CCNC[C@@H]2CO)CCN1CCC12CC3CC(CC(C3)C1)C2` has a remaining binding of 101% (Oprm1; ligand displacement, radioligand; 0.5 µM, 1 h, pH 7.5, cell membranes).
